Measured values as given in the EternaBench riboswitch data.

Tested on: MS2 coat protein
Test: apparent Kd, MS2 coat protein; higher = weaker binding; RNA-MaP array; FMN 200 µM where present
Summary of the method: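 Green signal from SNAP-549-labelled MS2 coat protein was normalised to red-channel RNA signal and to the median Fmax of control clusters. The protein was titrated from 0.7 or 1.5 nM, doubling to 3 µM, without and then with constant ligand, over designs transcribed by stalled E. coli RNA polymerase on Illumina sequencing-chip clusters, in 100 mM Tris-HCl pH 7.5, 80 mM KCl, 4 mM MgCl2, BSA, DTT, yeast tRNA and Tween-20. The apparent Kd is the median of filtered per-cluster binding-curve fits.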

[1] = designed as: OFF switch for flavin mononucleotide, no ligand
[2] = ligand present: flavin mononucleotide, designed as: OFF switch for flavin mononucleotide
[3] = designed as: ON switch for flavin mononucleotide, no ligand
[4] = ligand present: flavin mononucleotide, designed as: ON switch for flavin mononucleotide

Row | Sequence | apparent Kd [1] [nM] | apparent Kd [2] [nM] | apparent Kd [3] [nM] | apparent Kd [4] [nM]
1 | GUAAUUAAGAGAGGAUAUUGACAUGAGGAUCACCCAUGUAUUUGGGAGUGUUUACUGAAUUCUUACGAGAAGGCUUUUAAAUAC | 89.2 | 178 | – | –
2 | GUACAGAAGGAGAAGGGCUAGGAGGUCCAGCUUAUGUGUGUUGCAACAUGAGGAUCACCCAUGUAGCAGGAUAUCCUUUGUACA | 41.1 | 440 | – | –
3 | GUACAGAUCACAGGAUAUCACGUCGUUUAGACGUGAGAAGGGUGAUCACACAUGAAUAUUAAUACAUGAGGAUCACCCAUGUAC | – | – | 36 | 97.7
4 | GUACAGUAGUGAGGAUAUACGAGAUCGAUAGAUCGGCGAUCCAAUAAUACAUGAGGAUCACCCAUGUAGAAGGCACUUCUGUAC | 7.69 | 113 | – | –
5 | GUACAGUAGUGAGGAUAUACGAGAUCGAUAGAUCGGCGAUCCAUAUAUACAUGAGGAUCACCCAUGUAGAAGGCACUUCUGUAC | 7.7 | 104 | – | –
6 | GUACAUACAAAGUUACAUGAGGAUCACCCAUGUUUAUUGGGAAGAAGGGUAACAUUAUUAGAUGUAUAGGAUAUUUCACAAUUG | – | – | 511 | 316
7 | GUACUGUAGUGAGGAUAUACGAGAUCGAUAGAUCGGCGAUCCAUUAAUACAUGAGGAUCACCCAUGUAGAAGGCACUUCAGUAC | 6.25 | 78.4 | – | –
8 | GUACUGUAGUGAGGAUAUACGAGUACGAUAGUACGGCGAUCCAUUUAUACAUGAGGAUCACCCAUGUAGAAGGCACUUCAGUAC | 6.09 | 61.6 | – | –
9 | GUACUGUAGUGAGGAUAUACGAGUGCGAUAGCACGGCGAUCCAAUUAUACAUGAGGAUCACCCAUGUAGAAGGCACUUCAGUAC | 9.04 | 41 | – | –
10 | GUAGAGUAAGGAUAUAGAGAAUAGGAUAGAAUGGUUAGAAUCUAGAAGGUACAUGAGGAUCACCCAUGUAAUGU | 21.9 | 19.8 | – | –
11 | GUAGAGUAAGGAUAUCGAGAAUAGGAUAGAAUGGAUAGAAUCGAGAAGGUACAUGAGGAUCACCCAUGUAAUGU | 20.3 | 18.6 | – | –
12 | GUAGAGUAAGGAUAUGGUGAAUAGGAUAGAAUGGUUAGAAAUCAGAAGGUACAUGAGGAUCACCCAUGUAAUGU | 23 | 22.4 | – | –
13 | GUAGAGUAAGGAUAUUGUGAAUAGGAUAGAAUGGUUAGAAGCAAGAAGGUACAUGAGGAUCACCCAUGUAAUGU | 22.5 | 23.6 | – | –
14 | GUAGAGUAGUGAGGAUAUACGAGCACGAUAGUGCGGCGAUCCAAUAAUACAUGAGGAUCACCCAUGUAGAAGGCACUUCUCUAC | 7.43 | 81.2 | – | –
15 | GUAGCAACAUGAGGAUCACCCAUGUAGGAUAUCGCUAUUGUAAUCAUGAAACAUGAUUACAAUAGCGAGAAGGACAUAAGCUAC | 6.67 | 8.84 | – | –
16 | GUAGCAUAAUCAGGAUAUUCAGAGAAUAAAUAAACAUGAGGAUCACCCAUGUGGCGAAAGCCUAGGGAGAAGGGAUAAUGCUAC | – | – | 118 | 24.8
17 | GUAGCAUAAUUAGGAUAUUCAGCGAAUAGAUUGACAUGAGGAUCACCCAUGUGGCGAAAGCCGAGGGAGAAGGGAUAAUGCUAC | – | – | 157 | 61.1
18 | GUAGCAUACCAAGGAUAUUUAGGGCUUUGAUAGACAUGAGGAUCACCCAUGUGGCGUUAGUCAAGGGAGAAGGUGGUAUGCUAC | – | – | 22.6 | 14.5
19 | GUAGCAUACCGAGGAUAUUCAUACAGGAAACUGACAUGAGGAUCACCCAUGUGGCGAAAGCCUUGGGAGAAGGCGGAAUGCUAC | – | – | 637 | 28.4
20 | GUAGCAUACCGAGGAUAUUCAUAUCGGAAACGAACAUGAGGAUCACCCAUGUGGCGAAAGCCUUGGGAGAAGGCGGAAUGCUAC | – | – | 589 | 24.5
21 | GUAGCAUUAAUAGGAUAUUCAUACCGGAAACGGACAUGAGGAUCACCCAUGUGGCGAAAGCCUUGGGAGAAGGUAAUAUGCUAC | – | – | 821 | 240
22 | GUAGCAUUCUGAGGAUAUUCAUACCGGAAACGGACAUGAGGAUCACCCAUGUGGCGAAAGCCUAGGGAGAAGGCAGUAUGCUAC | – | – | 56.6 | 13.8
23 | GUAGCAUUGAGAGGAUAUCCAUACCGGAAACGGACAUGAGGAUCACCCAUGUGGCGAAAGCCAUGGGAGAAGGCUCUAUGUUAC | – | – | 11.1 | 4.96
24 | GUAGCAUUGUGAGGAUAUCCAUAUCCGAAAGGGACAUGAGGAUCACCCAUGUCGCGAAAGCGGUGGGAGAAGGCACUAUGCUAC | – | – | 4.31 | 4.03
25 | GUAGCUAUCGGAGGAUAUCCUCAGCGGAAACGCACAUGAGGAUCACCCAUGUAAAUAAAUAAUUUGGAGAAGGCCGAUAGCUAC | – | – | 292 | 18.6
26 | GUAGUGUAGUGAGGAUAUACGAGAUCGAUAGAUCGGCGAUCCAUAUAUACAUGAGGAUCACCCAUGUAGAAGGCACUUCACUAC | 7.5 | 91.5 | – | –
27 | GUAGUGUAUGUAGGAUAUGUGAAGCAAAGCUUCACAGAAGGACAUGAGGAUCACCCAUGUAUUGCAGUCAGCAAUCUGACUGCU | 41 | 145 | – | –
28 | GUAUGACAAAGUCAUACCGCUUUGACAUGAGGAUCACCCAUGUAGGAUAUAUUAAUCAAAGAUUAAUAGAAGGACAUGUUUCUU | 43.7 | 114 | – | –

Row | Sequence | apparent Kd [1] [nM] | apparent Kd [2] [nM] | apparent Kd [3] [nM] | apparent Kd [4] [nM]
29 | GUAUGAGCGAUAGGAUAUACUGAGAUUGAAUGGGUAGAAGGAUCACUUGUGAGGAAGACAUGAGGAUCACCCAUGUCACGGGCC | – | – | 92.8 | 119
30 | GUAUGGGUAGAAGGACAUGAGGAUCACCCAUGUUGUGUGUCUAAGGAUAUUAGAGAAGAUUGACGUAAGAAGGUAGAUGUGUGG | 94.2 | 80.8 | – | –
31 | GUCACUAGAGGAUAUACAAUGGUAUAUGAUCCUAGAGACAUACAUGAGGAUCACCCAUGUAGAAGGCUAGUAUU | 64.6 | 43.5 | – | –
32 | GUCAGACGAGGAUAUAGAUUUAAGUACAUGAGGAUCACCCAUGUACACAUGUAUUUAGAUUUAGAAGGCGUCUGAC | 594 | 700 | – | –
33 | GUCAGCUCGUGAGGAUAUACAACACUACUUCGGCAGUGUAUUAAGAUCACAUGAGGAUCACCCAUGUAGAAGGCACGAGCUGAU | 14 | 228 | – | –
34 | GUCAGCUCGUGAGGAUAUACAACACUGCAUCGGCAGUGUAUUAAGAUCACAUGAGGAUCACCCAUGUAGAAGGCACGAGCUGAU | 13 | 246 | – | –
35 | GUCAGCUCGUGAGGAUAUACAACACUGCUCCGGCAGUGUAUUAAGAUCACAUGAGGAUCACCCAUGUAGAAGGCACGAGCUGAU | 13.3 | 237 | – | –
36 | GUCAGCUCGUGAGGAUAUACAACACUGCUUCGGCAGUGUAUUAAGAUCACAUGAGGAUCACCCAUGUAGAAGGCACGAGCAGAU | 13.4 | 258 | – | –
37 | GUCAGCUCGUGAGGAUAUACAACACUGCUUCGGCAGUGUAUUAAGAUCACAUGAGGAUCACCCAUGUAGAAGGCACGAGUUGAU | 13.9 | 276 | – | –
38 | GUCAGCUCGUGAGGAUAUACAUGUGCUGGAAACAGCAUUAAAUUUUUCACAUGAGGAUCACCCAUGUAGAAGGCACGAGCUGAU | 17.3 | 39.1 | – | –
39 | GUCAGCUCGUGAGGAUAUACAUGUGCUGGAGACAGCAUUAAAUUUUUCACAUGAGGAUCACCCAUGUAGAAGGCACGAGCUGAU | 18.4 | 49.4 | – | –
40 | GUCAGCUCGUGAGGAUAUACAUGUGCUGGAUACAGCACUAAUAGAAUCACAUGAGGAUCACCCAUGUAGAAGGCACGAGCUGAU | 17.6 | 39.4 | – | –
41 | GUCAGCUCGUGAGGAUAUACAUGUGCUGGAUACAGCACUAUUGUGUUCACAUGAGGAUCACCCAUGUAGAAGGCACGAGCUGAU | 17.7 | 87.3 | – | –
42 | GUCAGCUCUUGAGGAUAUACAACACUGCUUCGGCAGUGUAUUAAGAUCACAUGAGGAUCACCCAUGUAGAAGGCACGAGCUGAU | 13.2 | 170 | – | –
43 | GUCCCGAGGGAGAAGGGCUAGAAGGUCCAGCUUAUGUGUGUUGCAACAUGAGGAUCACCCAUGUAGCAGGAUAUCCCUUGUACA | 18.1 | 39.6 | – | –
44 | GUCCGGCGUGUAGGAUAUGGAUCCGAUUAGGAUCCAGAAGGACAUGAGGAUCACCCAUGUACAUGUAAACAGUCAUCACCGGAG | 9.11 | 58.9 | – | –
45 | GUCCUACAUGAGGAUCACCCAUGUGAGGAUAUGUGGUUAGCUGCUAGGUAGUUAGUAUGCAGAAGGUACGUGAU | 40.4 | 41.9 | – | –
46 | GUCCUCUCUGAGGAUAUUAUCCGGUCCGAUUGAUAAGAAGGCAGUACAUGAGGAUCACCCAUGUGGGUUGUCUG | 62.6 | 170 | – | –
47 | GUCCUUAACGAGGAUAUCGGGCGGGUUUUUGUUUGAGAAGGUGUGACAUGAGGAUCACCCAUGUGGCGCGUGGG | 318 | 258 | – | –
48 | GUCGAGUGAGGAUAUUGAAUCGGUGGCAGACCACACGAGCUCGAGAAGGCACAUGAGGAUCACCCAUGUGGGUC | 28.1 | 41.6 | – | –
49 | GUCGGAAACGACAAAAGUACCGGAGCAGAAGGCAUGUCAUAAGACAUGAGGAUCACCCAUGUGCAUGAGGAUAUGCUCCGGUAC | – | – | 5.45 | 4.68
50 | GUCGGAAACGACAAAAGUAGCAUACGAGAAGGCUGAUCCACGACAUGAGGAUCACCCAUGUAGUUAGAGGAUAUUGGAUGCUAC | – | – | 61.6 | 12.9
51 | GUCGGAAACGACAAAAGUAGCAUAGGAGAAGGCAUGUCAUAAGACAUGAGGAUCACCCAUGUCCGUGAGGAUAUCCUAUGCUAC | – | – | 8.14 | 6.15
52 | GUCGGAAACGACAAUGAUAGGACUGAGGAUAUACAUAAGUUAGUCCAUACAUGAGGAUCACCCAUGUAGAAGGCAGUCCUAUCU | 7.78 | 33.4 | – | –
53 | GUCGUGUGAGGAUAUGGAUAGUAGCAGUGGCGGUCGGCGACCUAGAAGGCACAUGAGGAUCACCCAUGUAAGAG | 40.6 | 37.8 | – | –
54 | GUCUUGAUAGGAUAUACAUGAGGAUCACCCAUGUCCCACCCGUUACCUCUGGCCCUAUGUAGAAGGAUCGUCUG | 50.2 | 45.6 | – | –
55 | GUCUUGUCAGGAUAUCUUACAUAACAAUCGUAGUUACAAUUGGAGAAGGGACAUGAGGAUCACCCAUGUUAGCG | 32.9 | 36 | – | –
